Experimental data: PMC10079166 (Journal of medicinal chemistry, 2019)
“Also recorded” adds a separate entry of the source. Where two headings read alike, the source gives them in different places. Non-standard residues stand in square brackets, D forms with d. Residues, ends and D or L forms follow the SMILES beside them. dPhe(4-guanidino) = N=C(N)Nc1ccc(C[C@@H](N)C(=O)O)cc1

Key:
human MRGPRX1 [1] = biological target: T1, human MRGPRX1 (Homo sapiens, UniProt Q96LB2); assay type: cell-based; settings: for agonist type at human MRGPRX1: HTS hits, FLIPR calcium 4 Assay Kit; for ligand efficiency (LE): human MRGPRX1 agonists; for agonist activity at MRGPRX1: at concentrations up to 100 μM; for fold decrease in agonist potency as compared to 5a: relative to 5a
Summary of the method: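 HEK293 cells stably expressing human MrgprX1 were plated at 25,000 cells/well and grown 2 days. They were loaded with 2 μM Fluo 4AM and 1% Trypan Red in HBSS for 50 min at 37°C, then equilibrated 10 min at room temperature. Serial dilutions in HBSS were added, with BAM 8–22 as positive and HBSS as negative control. FLIPR imaging ran 2 min; read-out was maximum minus minimum fluorescence.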

[2] = tested on: HVA Ca2+ currents in human MRGPRX1-expressing DRG neurons; assay type: cell-based, mouse; settings: DRG neurons from MrgprX1 mice
human MRGPRX1 [3] = biological target: T1, human MRGPRX1; settings: cited from earlier work
[4] = tested on: mechanical and thermal hyperalgesia; settings: intrathecal (spinal cord) injection, mice; cited from earlier work
rat MRGPRC = settings: cited from earlier work
mouse MRGPRC11 [5] = biological target: T2, mouse MRGPRC11 (Mus musculus, UniProt Q8CIP3); settings: cited from earlier work
T2 sequence (Q8CIP3 1-322): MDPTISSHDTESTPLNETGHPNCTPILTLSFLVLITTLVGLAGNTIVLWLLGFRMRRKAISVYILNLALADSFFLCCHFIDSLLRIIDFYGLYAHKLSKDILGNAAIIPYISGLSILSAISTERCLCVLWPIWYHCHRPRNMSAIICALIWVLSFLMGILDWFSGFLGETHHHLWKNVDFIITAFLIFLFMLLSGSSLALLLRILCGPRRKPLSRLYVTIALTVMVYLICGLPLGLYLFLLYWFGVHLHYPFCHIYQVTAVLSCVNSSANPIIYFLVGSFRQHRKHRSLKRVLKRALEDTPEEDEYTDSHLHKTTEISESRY

[6] = tested on: mechanical and thermal hyperalgesia; settings: intrathecal (spinal cord) injection, rats; cited from earlier work
neuropathic pain = settings: rodent models of neuropathic pain; cited from earlier work
mouse MRGPRC11 [7] = biological target: T2, mouse MRGPRC11; assay: Agonist activity at mouse MRGPRC11; assay type: cell-based; settings: even at concentration of 40 μM
[8] = Metabolic stability in mouse liver microsomes; assay type: in vitro ADME
[9] = tested on: δ-, μ- and κ-opioid receptors; assay: Selectivity of MRGPRX1 agonists over opioid receptors; assay type: binding; settings: MRGPRX1 versus δ-

T1 sequence (Q96LB2 whole entry): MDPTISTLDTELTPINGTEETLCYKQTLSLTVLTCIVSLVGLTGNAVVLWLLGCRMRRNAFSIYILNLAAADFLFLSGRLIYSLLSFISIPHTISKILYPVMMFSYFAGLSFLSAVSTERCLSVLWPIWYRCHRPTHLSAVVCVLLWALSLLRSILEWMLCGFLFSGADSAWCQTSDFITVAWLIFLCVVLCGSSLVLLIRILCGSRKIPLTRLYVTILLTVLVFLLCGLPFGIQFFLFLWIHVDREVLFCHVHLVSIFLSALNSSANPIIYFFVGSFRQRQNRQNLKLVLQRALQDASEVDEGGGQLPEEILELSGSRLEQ

Q: Which “agonist type at human MRGPRX1” value (human MRGPRX1 [1]) does the source give for CCCCS(=O)(=O)Nc1cc(C)ccc1Oc1ccc(C(=N)N)cc1 [Compound 11a, 4-(2-(Butylsulfonamido)-4-methylphenoxy)benzimidamide] here?
A: Its value is “full agonists”.

Q: What about the “ligand efficiency (LE)” value (human MRGPRX1 [1]) of the same molecule?
A: The value was 0.32–0.33.

Q: Which results are given for COc1cc(CNc2ccccc2C(=N)N)ccc1OCc1ccccc1 [Compound 5c, 2-(4-(Benzyloxy)-3-methoxybenzylamino)benzimidamide]?
A: agonist activity at MRGPRX1 (human MRGPRX1 [1]): negligible agonist activity; fold decrease in agonist potency as compared to 5a (human MRGPRX1 [1]): > 100 fold; inhibitory effect on HVA Ca2+ currents ([2]; bath application of 10 μM): no inhibitory effects

Q: With COc1cc(CNc2ccc(C(=N)N)cc2)ccc1OCc1ccccc1 [Compound 5a, 4-(4-(Benzyloxy)-3-methoxybenzylamino)benzimidamide] as the molecule, how does the “agonist type at human MRGPRX1” value (human MRGPRX1 [1]) read?
A: Its value is “full agonists”.

Q: What about the “ligand efficiency (LE)” value (human MRGPRX1 [1]) of the same molecule?
A: Its value is 0.32–0.33.

Q: And the “inhibitory effect on HVA Ca2+ currents” value ([2]; bath application of 10 μM)?
A: Its value is “inhibited HVA Ca^2+ currents”.

Q: With COc1cc(CNc2ccc(C(=N)N)cc2)ccc1OCc1cccnc1 [Compound 5d, 4-(3-Methoxy-4-(pyridin-3-ylmethoxy)benzylamino)benzimidamide] as the molecule, how does the “fold decrease in agonist potency as compared to 5a” value (human MRGPRX1 [1]) read?
A: Its value is 10 fold.

Q: For COc1cc(CNc2cccc(C(=N)N)c2)ccc1OCc1ccccc1 [Compound 5b, 3-(4-(Benzyloxy)-3-methoxybenzylamino)benzimidamide], which “fold decrease in agonist potency as compared to 5a” value (human MRGPRX1 [1]) is on record?
A: The value was 6 fold.

Q: For BAM8-22, which “agonist activity at human MRGPRX1” value (human MRGPRX1 [3]) is on record?
A: The value was “full agonist activity”.

Q: What about the “effect on mechanical and thermal hyperalgesia” value [4] of the same molecule?
A: The value was “attenuate both mechanical and thermal hyperalgesia”.

Q: And the “agonist activity at rat MRGPRC” value (rat MRGPRC)?
A: Its value is “full agonist activity”.

Q: What about the “agonist activity at mouse MRGPRC11” value (mouse MRGPRC11 [5]) of the same molecule?
A: Its value is “full agonist activity”.

Q: And the “effect on mechanical and thermal hyperalgesia” value [6]?
A: Its value is “attenuate both mechanical and thermal hyperalgesia”.

Q: And the “inhibitory effect on HVA Ca2+ currents” value ([2]; bath application of 5 μM)?
A: Its value is “inhibited HVA Ca^2+ currents”.

Q: With NC(=O)[C@H](Cc1ccccc1)NC(=O)[C@H](N)Cc1ccc(N=C(N)N)cc1 [JHU-58] (H-[dPhe(4-guanidino)]-Phe-NH2) as the molecule, how does the “agonist activity at human MRGPRX1” value (human MRGPRX1 [3]; introduction) read?
A: The value was “negligible agonist activity”.

Q: What about the “agonist activity at rat MRGPRC” value (rat MRGPRC) of the same molecule?
A: The value was “full agonist activity”.

Q: And the “analgesic effects” value (neuropathic pain)?
A: Its value is “exhibits analgesic effects”.

Q: And the “agonist activity at mouse MRGPRC11” value (mouse MRGPRC11 [5])?
A: Its value is “full agonist activity”.

Q: For COc1ccccc1S(=O)(=O)Nc1ccc(C)cc1Oc1ccc2sc(N)nc2c1 [Compound 19, N-(2-(2-Aminobenzo[d]thiazol-5-yloxy)-4-methylphenyl)-2-methoxybenzenesulfonamide], which “agonist activity at MRGPRX1” value (human MRGPRX1 [1]) is on record?
A: The value was “negligible agonist activity; also recorded: no agonist activity”.

Q: With COc1ccccc1S(=O)(=O)Nc1ccc(C)cc1Oc1ccc2c(N)nccc2c1 [Compound 16, N-(2-(1-Aminoisoquinolin-6-yloxy)-4-methylphenyl)-2-methoxybenzenesulfonamide] as the molecule, how does the “activity against mouse MRGPRC11” value (mouse MRGPRC11 [7]) read?
A: The value was “inactive”.

Q: And the half-life [8]?
A: Its half-life is under 15 min.

Q: What about the “selectivity over all three opioid receptors” value [9] of the same molecule?
A: Its value is at least 50 fold.
